E-sel inducer = E-selectin induction on HUVECs; HUVEC E-selectin immunofluorescence imaging; normalized: neutral wells 0, TNF-alpha wells 100; P16581; activation, % at 7.58 µM; hit rate 0.37% among 260,000; AID 686992;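 active = mean E-selectin-positive cell signal at least 10% of the positive control, reached in at least 60% of replicates, without over 20% cell loss; inconclusive = no rule given, readout overlaps actives, possibly toxicity-flagged; inactive = the rest, including those meeting only one limit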
Target sequence (P16581 whole entry, looked up): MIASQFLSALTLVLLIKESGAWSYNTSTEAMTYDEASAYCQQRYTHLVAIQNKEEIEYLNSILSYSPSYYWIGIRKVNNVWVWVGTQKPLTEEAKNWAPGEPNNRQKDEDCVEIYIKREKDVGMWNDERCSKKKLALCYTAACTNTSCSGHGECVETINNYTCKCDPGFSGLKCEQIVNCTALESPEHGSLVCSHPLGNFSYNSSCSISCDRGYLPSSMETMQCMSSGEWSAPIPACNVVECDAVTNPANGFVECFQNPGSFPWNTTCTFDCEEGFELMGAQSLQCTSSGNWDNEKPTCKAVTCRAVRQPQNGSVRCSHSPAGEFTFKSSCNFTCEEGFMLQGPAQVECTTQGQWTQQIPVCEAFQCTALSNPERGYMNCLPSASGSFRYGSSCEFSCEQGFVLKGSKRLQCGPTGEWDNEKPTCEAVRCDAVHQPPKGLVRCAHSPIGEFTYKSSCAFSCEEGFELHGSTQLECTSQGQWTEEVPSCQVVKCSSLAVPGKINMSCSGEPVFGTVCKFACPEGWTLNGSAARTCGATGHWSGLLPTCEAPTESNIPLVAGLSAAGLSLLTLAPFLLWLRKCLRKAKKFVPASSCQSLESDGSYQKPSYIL
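Test system: HUVEC | Signal: Immunofluorescence imaging | Read-out: Percent E-selectin-positive cells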
C2C12 statin = protects C2C12 myotubes from simvastatin toxicity; hit rate 0.78% among 330,000; rescue of ATP level, % at 7.49 µM; ATP luminescence, 48 h; scaled: DMSO 0, geranylgeraniol control 100;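 active = mean ATP rescue above about 67%, or every replicate alone reaching that limit, limit read from the data, passing the limit was not always enough; inconclusive = no clear call, values can overlap the other calls; inactive = mean under the limit and some replicate under it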;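 note: myotubes were challenged with 10 µM simvastatin during compound exposure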
DENV2 CPE rescue = inhibitors of DENV2 cytopathic effect. DENV2-infected cells, cytopathic effect rescue, plate reader. CPE inhibition, % at 9.99 µM. hit rate 1.7% among 350,000; in the data active = CPE inhibition above about 20%, passing the limit was not always enough; inconclusive = no clear call, values can overlap the other calls; tested in BHK-21 cells
Each line names hits and unclear results; the compound was inactive in the other large screens; ! = a repeat was not active. This is a sample that favours compounds with a hit; in the whole collection about 2.2% have one here.

Nc1ccc(C(=O)Nc2cccc(NC(=O)c3ccc(N)cc3)c2)cc1	none
Nc1nc(-c2cccnc2)nn1C(=O)CCc1ccccc1	none (no result: DENV2 CPE rescue)
C[C@@H]1CN([C@H](C)CO)C(=O)c2cccc(NC(=O)Nc3ccccc3)c2O[C@H]1CN(C)Cc1ccc(C(=O)O)cc1	DENV2 CPE rescue 21.7
C[C@@H]1CN([C@H](C)CO)C(=O)Cc2cc(NC(=O)C3CC3)ccc2O[C@@H]1CN(C)Cc1ccc2c(c1)OCO2	E-sel inducer 28.9
CC(=O)c1ccc(OC(C)C(=O)NC2CCCCC2C)cc1 (centres undefined)	DENV2 CPE rescue 66.7 (no result: E-sel inducer)
C[C@]12C(=O)N(c3ccc(F)cc3)C(=O)N1[C@H]1c3ccccc3OC[C@@H]1[C@H]2c1ccccc1	none
COc1ccc(/C=C(\C#N)c2cc(OC)c(OC)cc2[N+](=O)[O-])cc1	none
Cc1cccn2c(=O)c3cc(C(=O)NCCC4=CCCCC4)n(C)c3nc12	C2C12 statin 127.3
C[C@@H]1CN([C@@H](C)CO)C(=O)c2cccc(NC(=O)C3CC3)c2O[C@H]1CN(C)S(=O)(=O)c1cn(C)cn1	none
C[C@H]1CN([C@@H](C)CO)C(=O)Cc2cc(NS(=O)(=O)c3ccc(Cl)cc3)ccc2O[C@@H]1CN(C)Cc1ccc2c(c1)OCO2	DENV2 CPE rescue 23.4
C[C@H]1CN([C@@H](C)CO)C(=O)c2cccc(NC(=O)C3CCCCC3)c2O[C@H]1CN(C)S(=O)(=O)c1cccs1	none
C[C@@H]1CN([C@H](C)CO)C(=O)c2cc(-c3cccc(C#N)c3)cnc2O[C@@H]1CN(C)C(=O)c1cnccn1	none
CN1C(=O)c2cc(NC(=O)c3ccc(F)cc3)ccc2OC[C@H]2O[C@H](CC(=O)O)CC[C@H]21	DENV2 CPE rescue 35
C[C@@H]1CN([C@H](C)CO)C(=O)Cc2cc(NC(=O)CCCN(C)C)ccc2O[C@H]1CN(C)C	none
CO[C@@H]1CN(C)C(=O)c2ccc(NC(=O)C3CCCC3)cc2OC[C@@H](C)N(C(=O)Nc2ccc(C(F)(F)F)cc2)C[C@H]1C	none
CCNC(=O)Nc1ccc2c(c1)C(=O)N(C)[C@H]1CC[C@H](CC(=O)Nc3ccccc3Cl)O[C@@H]1CO2	DENV2 CPE rescue inconclusive
N#C[C@@H]1[C@@H](c2ccc(C3=CCCCC3)cc2)[C@H](CO)N1C(=O)C1CCOCC1	none
Cc1[nH]c(C)c(S(=O)(=O)N2CCCCC2)c1C(=O)N1CCCC1	E-sel inducer 85
Cc1nc2cc(C(=O)NCCN3CCOCC3)ccc2n1-c1ccc(F)cc1F	C2C12 statin 98.2 (no result: E-sel inducer, DENV2 CPE rescue)
CCC(=O)N1C[C@H](C)[C@@H](OC)CN(C)C(=O)c2cc(NC(=O)c3ccccc3)ccc2OC[C@@H]1C	none
CNC[C@@H]1Oc2ccc(NC(=O)NC(C)C)cc2CC(=O)N([C@H](C)CO)C[C@H]1C	none (no result: E-sel inducer)
COCc1[nH]nc2c1C(c1sccc1C)C(C#N)=C(N)O2 (centres undefined)	C2C12 statin 94 (no result: E-sel inducer, DENV2 CPE rescue)
O=C(C1CCCCC1)N1C[C@@H]2[C@H](c3ccccc31)[C@@H](CO)N2C(=O)c1ccccc1	none
NC(=O)C1CCN(c2nc(-c3ccccc3Br)cs2)CC1	DENV2 CPE rescue 80 (no result: C2C12 statin)
COc1cc(CC(=O)Nc2ccc(N3CCOCC3)cc2)cc(OC)c1OC	none (no result: E-sel inducer, C2C12 statin)
C[C@@H]1CN([C@@H](C)CO)C(=O)c2cc(NC(=O)CCCN(C)C)ccc2O[C@@H](C)CCCCO[C@@H]1CN(C)C(=O)Cc1ccccc1	DENV2 CPE rescue 63.8 (no result: C2C12 statin)
CCOC(=O)c1cc2cc(CC(=O)c3ccc(OCC)cc3O)ccc2o1	C2C12 statin 96.8 (no result: E-sel inducer, DENV2 CPE rescue)
COC(=O)c1c(CC[C@@H](CO)NC(=O)N[C@H](Cc2ccccc2)Cn2cc(-c3ccccc3N)nn2)oc(C(C)=O)c1C(=O)OC	none (no result: E-sel inducer, C2C12 statin)
O=C(C1CCOCC1)N1C[C@H]2[C@@H](c3ccccc31)[C@H](CO)N2C(=O)Nc1ccccc1F	none
CCCC#Cc1ccc([C@@H]2[C@@H](CO)N3C(=O)CN(C(=O)Nc4ccc(F)cc4)C[C@H]23)cc1	DENV2 CPE rescue 36 (no result: C2C12 statin)
C[C@H]1CN([C@@H](C)CO)C(=O)Cc2cc(NC(=O)Cc3cn(C)c4ccccc34)ccc2O[C@H]1CN(C)Cc1ccc2c(c1)OCO2	none (no result: E-sel inducer)
C[C@@H]1CN([C@H](C)CO)C(=O)c2cc(NC(=O)Cn3cnnn3)ccc2O[C@@H]1CN(C)S(=O)(=O)c1ccccc1	E-sel inducer 60
CCCC(=O)Nc1ccc2c(c1)C(=O)N(C)C[C@H](OC)[C@@H](C)CN(Cc1ccc(-c3ccccn3)cc1)[C@@H](C)CO2	none
COc1ccc(NS(=O)(=O)c2cccs2)cn1	DENV2 CPE rescue 23.6
Cc1ccc(S(=O)(=O)Nc2ccc3c(c2)C(=O)N([C@@H](C)CO)C[C@@H](C)[C@H](CN(C)S(=O)(=O)c2ccc(Cl)cc2)OCCCC[C@@H](C)O3)cc1	DENV2 CPE rescue 83 (no result: C2C12 statin)
C[C@@H]1CCCCO[C@H](CN(C)C(=O)Cc2ccccc2)[C@@H](C)CN([C@@H](C)CO)C(=O)c2cc(NC(=O)Nc3ccc(C(F)(F)F)cc3)ccc2O1	DENV2 CPE rescue inconclusive
CC(=O)C1C(c2cccc(F)c2)NC(=O)NC1(O)C(F)(F)F (centres undefined)	none (no result: C2C12 statin, DENV2 CPE rescue)
CCS(=O)(=O)N1CC2(CN(C(=O)Nc3c(C)noc3C)[C@H](CO)c3[nH]c4cc(OC)ccc4c32)C1	none (no result: C2C12 statin)
Cc1noc(C)c1NC(=O)N(C)C[C@@H]1Oc2ccc(NC(=O)CCCCCC(=O)Nc3ccccc3N)cc2CC(=O)N([C@H](C)CO)C[C@@H]1C	none
C[C@@H]1CN([C@@H](C)CO)C(=O)Cc2cc(NC(=O)c3ccncc3)ccc2O[C@H]1CN(C)C(=O)Nc1ccc(C(F)(F)F)cc1	none
Cc1noc(C)c1S(=O)(=O)N(C)C[C@@H]1Oc2ccc(NC(=O)Nc3ccc(F)cc3)cc2CC(=O)N([C@H](C)CO)C[C@@H]1C	none
CN(C)C(=O)C[C@@H]1CC[C@H](NC(=O)C2CCC2)[C@H](CO)O1	none
COc1ccccc1-c1cnc2c(c1)C(=O)N([C@H](C)CO)C[C@H](C)[C@H](CN(C)C(C)=O)O2	none
CO[C@H]1CN(C)C(=O)c2ccc(NC(=O)C3CC3)cc2OC[C@@H](C)NC[C@@H]1C	none
CC(=O)c1ccc(NC(=O)c2ccc(CNc3c(N4CCCC4)c(=O)c3=O)cc2)cc1	none (no result: E-sel inducer, C2C12 statin)
CC1CCN(C(=O)N[C@@H](Cc2ccccc2)C(=O)O)CC1	none (no result: E-sel inducer, DENV2 CPE rescue)
C[C@@H]1CN([C@@H](C)CO)C(=O)Cc2cc(NC(=O)NC3CCCCC3)ccc2O[C@H]1CN(C)C(=O)Nc1ccc2c(c1)OCO2	E-sel inducer 27.8
COc1cc(NS(=O)(=O)c2ccc(C)cc2)c2c(c1N)C(=O)c1ccccc1C2=O	E-sel inducer 127
COc1cc(/C=C/C(=O)OCC(=O)Nc2cc(S(=O)(=O)N3CCOCC3)ccc2Cl)cc(OC)c1OC	C2C12 statin 108.6
O=C(NC1CCCC1)C(c1ccco1)N1CCC(O)(c2ccc(Cl)cc2)CC1 (centres undefined)	none (no result: C2C12 statin)
CCOc1ccc(C(=O)COC(=O)C2CCN(c3ccc(C(F)(F)F)cn3)CC2)cc1	DENV2 CPE rescue 74.0
O=C(Nc1ccccc1F)N[C@H]1CC[C@H](CCNS(=O)(=O)c2ccccc2)O[C@@H]1CO	none
COc1ccccc1N1CCN(C2CCCN(C(=O)c3ccoc3C)C2)CC1 (centres undefined)	none
Cc1ccc(S(=O)(=O)N(C)C[C@@H]2Oc3ccc(NS(=O)(=O)c4cn(C)cn4)cc3CC(=O)N([C@H](C)CO)C[C@H]2C)cc1	none (no result: DENV2 CPE rescue)
CC(C)(C)N1C(=O)c2ccc(C(=O)O)cc2C1=O	none (no result: E-sel inducer, DENV2 CPE rescue)
O=C(N[C@@H](Cc1ccccc1)Cn1cc(CN2C(=O)COC[C@H]2c2ccccc2)nn1)c1ccccc1	none (no result: E-sel inducer, C2C12 statin)

From PubChem
